Measurements: ChEMBL document CHEMBL1149108, “Arecoline tripeptide inhibitors of proteasome” (J Med Chem, 2004)
pIC50: −log10 of the molar value. Non-standard residues stand in square brackets, D forms with d. Residues, ends and D or L forms follow the SMILES beside them. ξ: configuration not given here. *: point of attachment. Fmoc = O=C(OCC1c2ccccc2-c2ccccc21)*; Cbz = O=C(OCc1ccccc1)*; ξNle = CCCCC(N)C(=O)O; NHBn = c1ccc(CN*)cc1

Experiments:
Proteasome [1] = assay: Inhibitory activity was evaluated against trypsin-like (proteasome) enzyme; type: subcellular
Outline: (§1)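 Proteasome partially purified from lymphoblastoid cell lines, affinity-purified and dialysed against 25 mM Tris-HCl pH 7.5. Enzyme untreated or pretreated with 0.01-20 µM compound, then incubated 30 min at 37 °C in activity buffer with fluorogenic substrate: Suc-LLVY-AMC for chymotrypsin-like, Boc-LRR-AMC for trypsin-like. Fluorescence read at ex 360/em 465 nm; IC50 derived.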

Proteasome [2] = assay: Inhibitory activity was evaluated against chymotrypsin-like enzyme; type: subcellular; outline: as §1
Proteasome [3] = assay: Inhibitory activity was evaluated against postacid PGPH active site; type: subcellular
Outline: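 Postacidic (PGPH) activity measured with Ac-YVAD-AMC on partially purified, affinity-purified lymphoblastoid proteasome in 25 mM Tris-HCl pH 7.5. Enzyme untreated or pretreated with 0.01-20 µM compound, then substrate added for 30 min at 37 °C in activity buffer. Fluorescence read at ex 360/em 465 nm; IC50 calculated.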

[4] = Half-life in human plasma was determined; type: ADME
Outline: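 Compound incubated with human plasma (0.6 mL in 1.5 mL total) in 10 mM Tris-HCl pH 7.5 at 37 °C for up to 360 min. Ethanol added to stop the reaction, then centrifugation and RP-HPLC of the supernatant. Half-life taken from least-squares regression of log concentration versus time, minimum five points.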

[5] = Half-life in culture medium was determined; type: ADME
Outline: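 Compound (stock 10 mg/mL in acetonitrile/H2O 1:1) added to RPMI containing 20% FCS and incubated at 37 °C for up to 2 days. Ethanol added to stop the reaction, then centrifugation and RP-HPLC of the supernatant. Half-life taken from least-squares linear regression of log inhibitor concentration versus time, at least five points.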

SMILES | pIC50 (Proteasome [1]) | pIC50 (Proteasome [2]) | pIC50 (Proteasome [3]) | half-life [4] [h] | half-life [5] [h]
CCCCC(NC(=O)OCC1c2ccccc2-c2ccccc21)C(=O)N[C@@H](CO)C(=O)N[C@@H](CC(C)C)C(=O)NCc1ccccc1 (stereo partly drawn) (Fmoc-[ξNle]-Ser-Leu-NHBn) | < 4.70 | < 4.70 | < 4.70 |  | 
CC[C@H](C)[C@H](NC(=O)OCc1ccccc1)C(=O)N[C@@H](CO)C(=O)N[C@@H](CC(C)C)C(=O)NCc1ccccc1 (HELM PEPTIDE1{[O=C(OCc1ccccc1)[*:2]].I.S.L.[c1ccc(CN[*:1])cc1]}$$$$V2.0) | < 4.70 | < 4.70 | < 4.70 |  | 
CC[C@H](C)[C@H](NC(=O)OCC1c2ccccc2-c2ccccc21)C(=O)N[C@@H](CO)C(=O)N[C@@H](CC(C)C)C(=O)NCc1ccccc1 (HELM PEPTIDE1{[O=C(OCC1c2ccccc2-c2ccccc21)[*:2]].I.S.L.[c1ccc(CN[*:1])cc1]}$$$$V2.0) | < 4.70 | < 4.70 | < 4.70 |  | 
CC(C)C[C@H](NC(=O)[C@H](CO)NC(=O)[C@@H](NC(=O)OCc1ccccc1)C(C)C)C(=O)NCc1ccccc1 (HELM PEPTIDE1{[O=C(OCc1ccccc1)[*:2]].V.S.L.[c1ccc(CN[*:1])cc1]}$$$$V2.0) | 5.02 | 5.43 | < 4.70 |  | 
CC(C)C[C@H](NC(=O)[C@H](CO)NC(=O)[C@H](C)NC(=O)OCC1c2ccccc2-c2ccccc21)C(=O)NCc1ccccc1 (HELM PEPTIDE1{[O=C(OCC1c2ccccc2-c2ccccc21)[*:2]].A.S.L.[c1ccc(CN[*:1])cc1]}$$$$V2.0) | < 4.70 | < 4.70 | < 4.70 |  | 
CC(C)C[C@H](NC(=O)[C@H](CO)NC(=O)[C@H](Cc1ccccc1)NC(=O)OCC1c2ccccc2-c2ccccc21)C(=O)NCc1ccccc1 | 4.89 | 4.96 | 4.72 |  | 
CCCCC(NC(=O)OCc1ccccc1)C(=O)N[C@@H](CO)C(=O)N[C@@H](CC(C)C)C(=O)NCc1ccccc1 (stereo partly drawn) (Cbz-[ξNle]-Ser-Leu-NHBn) | 4.74 | < 4.70 | < 4.70 |  | 
CC(C)C[C@H](NC(=O)[C@H](CO)NC(=O)[C@H](Cc1ccccc1)NC(=O)C1=CCCNC1)C(=O)NCc1ccccc1 | 5.53 | 5.91 | < 4.70 | > 6 | > 6
CC(C)C[C@H](NC(=O)[C@H](CO)NC(=O)[C@H](C)NC(=O)OCc1ccccc1)C(=O)NCc1ccccc1 (HELM PEPTIDE1{[O=C(OCc1ccccc1)[*:2]].A.S.L.[c1ccc(CN[*:1])cc1]}$$$$V2.0) | < 4.70 | < 4.70 | < 4.70 |  | 
CC(C)C[C@H](NC(=O)C1=CCCNC1)C(=O)N[C@@H](CC(C)C)C(=O)N[C@@H](CC(C)C)C(=O)NCc1ccccc1 | 5.59 | 5.85 | < 4.70 | 4.92 | > 6
CC(C)C[C@H](NC(=O)OCc1ccccc1)C(=O)N[C@@H](CC(C)C)C(=O)N[C@@H](CC(C)C)C(=O)NCc1ccccc1 (HELM PEPTIDE1{[O=C(OCc1ccccc1)[*:2]].L.L.L.[c1ccc(CN[*:1])cc1]}$$$$V2.0) | 5.05 | 5.02 | < 4.70 |  | 
CC(C)C[C@H](NC(=O)[C@H](CO)NC(=O)[C@@H](NC(=O)C1=CCCNC1)C(C)C)C(=O)NCc1ccccc1 | 5.67 | 6.28 | < 4.70 | > 6 | > 6
CC(C)C[C@H](NC(=O)[C@H](CO)NC(=O)[C@@H](NC(=O)OCC1c2ccccc2-c2ccccc21)C(C)C)C(=O)NCc1ccccc1 (HELM PEPTIDE1{[O=C(OCC1c2ccccc2-c2ccccc21)[*:2]].V.S.L.[c1ccc(CN[*:1])cc1]}$$$$V2.0) | 4.87 | 5.23 | < 4.70 |  | 
CC(C)C[C@H](NC(=O)[C@H](CO)NC(=O)[C@@H]1CCCN1C(=O)OCC1c2ccccc2-c2ccccc21)C(=O)NCc1ccccc1 (HELM PEPTIDE1{[O=C(OCC1c2ccccc2-c2ccccc21)[*:2]].P.S.L.[c1ccc(CN[*:1])cc1]}$$$$V2.0) | < 4.70 | < 4.70 | < 4.70 |  | 
CC(C)C[C@H](NC(=O)OCC1c2ccccc2-c2ccccc21)C(=O)N[C@@H](CO)C(=O)N[C@@H](CC(C)C)C(=O)NCc1ccccc1 (HELM PEPTIDE1{[O=C(OCC1c2ccccc2-c2ccccc21)[*:2]].L.S.L.[c1ccc(CN[*:1])cc1]}$$$$V2.0) | < 4.70 | < 4.70 | < 4.70 |  | 
CC(C)C[C@H](NC(=O)[C@H](CO)NC(=O)[C@H](Cc1ccccc1)NC(=O)OCc1ccccc1)C(=O)NCc1ccccc1 | 5.32 | 5.66 | 4.76 |  | 
CC(C)C[C@H](NC(=O)OCC1c2ccccc2-c2ccccc21)C(=O)N[C@@H](CC(C)C)C(=O)N[C@@H](CC(C)C)C(=O)NCc1ccccc1 (HELM PEPTIDE1{[O=C(OCC1c2ccccc2-c2ccccc21)[*:2]].L.L.L.[c1ccc(CN[*:1])cc1]}$$$$V2.0) | 4.97 | 4.91 | < 4.70 |  | 
CC(C)C[C@H](NC(=O)OCc1ccccc1)C(=O)N[C@@H](CO)C(=O)N[C@@H](CC(C)C)C(=O)NCc1ccccc1 (HELM PEPTIDE1{[O=C(OCc1ccccc1)[*:2]].L.S.L.[c1ccc(CN[*:1])cc1]}$$$$V2.0) | 4.80 | < 4.70 | < 4.70 |  | 
